bCat nuc transl: alters nuclear translocation of beta-catenin in HeLa cells; AID 1665; nuclear translocation activity, % at 5 µM; actives 0.3% (n = 190,000); immunofluorescence imaging;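 active = nuclear translocation activity above 50% at 5 µM, with a well cell count of 50 or more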;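 also: per-cell ratio of nuclear to cytoplasmic median beta-catenin stain intensity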
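assay system = human HeLa cells, endogenous beta-catenin | times = compound treatment 24 h, 37°C, 5% CO2 | detection = Anti-beta-catenin immunofluorescence on PFA-fixed, Triton-permeabilized cells, DAPI nuclei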
L major viab: inhibitors of Leishmania major promastigote growth; Leishmania major promastigotes, resazurin fluorescence viability; inhibition, % at 10 µM; actives 9% (n = 200,000); in the data active = inhibition above about 50%;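 also: promastigotes grown with compound for 44 hours at 28 °C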
Dynein cargo inh: blocks dynein driven cargo transport along microtubules; z-score, hits read low; 3617.4 mouse cells, GR-EGFP nuclear translocation imaging; test concentration mostly 20 µM; stimulated with dexamethasone, 1 µM; hits give low values; actives 0.47% (n = 220,000);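 active = plate z-score of nuclear minus cytoplasmic receptor signal below a set negative limit, without overly bright fluorescence or cell loss, cut at about -3.5 in these data, passing the limit was not always enough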;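 also: z-score of nuclear minus cytoplasmic ring GR-EGFP intensity difference per well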
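medium = tetracycline-free induction medium containing charcoal-stripped FBS | probe or stimulus = dexamethasone, 1.0 µM final | timing = 48 h induction, then 1 h compound, then 30 min agonist, 37 °C | detection = automated 10x imaging of fixed Hoechst-stained cells | read-out basis = nuclear versus cytoplasmic GR-EGFP signal, averaged per well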
HSV replic up: HSV replication enhancement; maximum fold increase; AID 1956; HSV replication augmentation in cells, fold increase; actives 0.005% (n = 220,000); in the data active = maximum fold increase above about 1.5; tested in PC3 cells
MT stabilizer: microtubule stabilization, imaging screen. % tubulin-high responders, % at 10 µM. HeLa tubulin immunostaining HCS, 24 h; share of cells brighter than vehicle mean+2SD. actives 0.83% (n = 200,000);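 active = plate Z-score above 3 for both tubulin-high and condensed-nucleus cell shares, with cell loss under 80%, at 10 µM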;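 also: anti alpha tubulin signal scored within the nucleus-defined area of each cell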
Lmaj promast 1uM: inhibitors of Leishmania major promastigote growth, repeat at 1 uM; actives 13% (n = 1,100); shares compounds with L major viab; L. major promastigote growth, resazurin fluorescence, 48 h; inhibition, % at 1 µM;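 active = inhibition above about 50% in both repeat tests, limit read from the data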
Large screens that a line does not name were inactive (follow-up assays come after a bar, where shown). This is a sample that favours compounds with a hit; in the whole collection about 8.9% have one here.

CC1=NN(c2ccc(C)cc2)C(=O)/C1=C\c1ccc(Br)s1	L major viab 99 | Lmaj promast 1uM inactive
O=C(CN1CCc2ccccc2C1)N1CCN(S(=O)(=O)c2ccccc2)CC1	L major viab 90 | Lmaj promast 1uM inactive
CCOC(=O)C(=O)Nc1ccc(F)cc1	none (no result: bCat nuc transl)
Cc1c([N+](=O)[O-])ccc(S(=O)(=O)N2CCC(C(N)=O)CC2)c1C	L major viab 84 | Lmaj promast 1uM inactive
CCN1C(=O)N(c2cccc3ccccc23)C(C)=CC1(C)C	L major viab 50.7 | Lmaj promast 1uM inactive
CC[n+]1c(C)sc2c(C)cc(C)cc21	L major viab 69 | Lmaj promast 1uM inactive
Cc1ccccc1N(C(=O)c1cccs1)c1nc2ccccc2s1	L major viab 99 (no result: HSV replic up) | Lmaj promast 1uM inconclusive
Clc1ccc(OCCn2cnc3ccccc32)cc1	none
Cc1cccc(C(=O)NC(=S)Nc2ccc(Cc3ccncc3)cc2)c1	none
COc1ccccc1NC(=O)COC(=O)Cc1c[nH]c2ccccc12	none
O=C1c2ccccc2C(=O)N1CCSc1ncn[nH]1	none
C=CCNC(=O)c1ccccc1NC(=O)COc1ccc(OC)cc1	none
CC(C(=O)Nc1ccccc1)c1ccc(-c2ccccc2)c(F)c1 (stereo unspecified)	none (no result: bCat nuc transl)
O=C(O)C1(NS(=O)(=O)c2ccc(Cl)cc2)CCCCC1	none
CC(NC(=O)CSc1nc2sc3c(c2c(=O)n1-c1ccccc1)CCCC3)c1ccccc1 (stereo unspecified)	L major viab 69 | Lmaj promast 1uM inactive
CC(C)(C)C(=O)NC(=S)NNC(=O)c1ccncc1	none
COc1ccc2nc(N/C(N)=N/C(=S)Nc3ccccc3)nc(C)c2c1	none
O=[N+]([O-])c1ccccc1C1Nc2cccc3cccc(c23)N1	L major viab 97 | Lmaj promast 1uM inactive
COc1ccc(/C=C/c2cc[n+](C(=O)Cc3ccccc3)cc2)cc1	L major viab 100.4 | Lmaj promast 1uM 97.9
N=C1C(c2ccccc2)=C(O)CN1c1ccccc1N1CCOCC1	none
O=C1CN(C(=O)c2ccccc2F)c2ccccc2N1	none
CCOc1ccccc1NC(=O)C(=O)N/N=C/c1cc(Br)ccc1O	L major viab 99.8 | Lmaj promast 1uM inactive
O=C(NCc1ccco1)c1cccc(NS(=O)(=O)c2cccc(F)c2)c1	L major viab 57.5 (no result: bCat nuc transl) | Lmaj promast 1uM inactive
CCc1nc2c(c(=O)c3ccccc3n2C)c(=O)n1C1CCCCCC1	none
CC1=CC(C)(C)Nc2ccc(OC(=O)c3ccco3)cc21	L major viab 101 | Lmaj promast 1uM inactive
CCCn1nnc(NCc2ccc(OCc3cccs3)c(OC)c2)n1	none
O=C1COc2cccnc2N1	none
CCOC(=O)c1oc2ccc(CNC(C)(C)C)c(Cl)c2c1C	L major viab 99.0 | Lmaj promast 1uM inactive
CC(C)c1ccccc1NC(=O)COC(=O)Cc1c[nH]c2ccccc12	L major viab 50.4 | Lmaj promast 1uM inactive
Cc1cc2oc3cc(NCCC4CCCN4C)ccc3c(=O)c2cc1C (stereo unspecified)	none (no result: bCat nuc transl, L major viab, Dynein cargo inh, MT stabilizer)
C=CCOc1ccc2c(c1)c(S(=O)(=O)c1ccc(C)cc1)cn2COC	L major viab 88 | Lmaj promast 1uM inactive
OC1(c2ccc(F)cc2)CCN(Cc2ccccc2)C1 (stereo unspecified)	L major viab 88 | Lmaj promast 1uM inactive
CC(=O)OCC[n+]1c(C)n(-c2ccccc2)c2ccc(Cl)cc21	none
NS(=O)(=O)c1ccc(NC(=O)N2c3ccccc3Sc3ccccc32)cc1	none
COc1ccccc1N1C(=N)S/C(=C\c2ccc(-c3ccccc3C(=O)O)o2)C1=O	HSV replic up inconclusive
CN(C)c1cc[n+](Cc2c(Cl)cccc2Cl)cc1	L major viab 84.0 | Lmaj promast 1uM inactive
CCN(CC)CCn1c2ccccc2c2cnc(N)c(C#N)c21	L major viab 100 | Lmaj promast 1uM inactive
CCSC1=N/C(=C\c2cccc(F)c2)C(=O)S1	L major viab 60 | Lmaj promast 1uM inactive
O=C1CC(c2ccc(Br)cc2)NC(c2ccc(Br)cc2)C1c1ccccc1 (stereo unspecified)	L major viab 89.7 | Lmaj promast 1uM inactive
Cc1ccc2nc(N(CCCN(C)C)C(=O)CCc3ccccc3)sc2c1	L major viab 66.5 | Lmaj promast 1uM inactive
O=C(NN1C(=O)c2ccccc2NC1c1ccco1)c1ccc(Br)cc1 (stereo unspecified)	none
COc1ccc2c3c(cccc13)NN=C2C	L major viab 100.5 (no result: bCat nuc transl, HSV replic up) | Lmaj promast 1uM 97.8
C(=N\Nc1nc2ccccc2[nH]1)/c1ccc2ncccc2c1	none (no result: L major viab, MT stabilizer)
CCN(CC)c1ccc(/C=N/NC(=O)c2ccccn2)cc1	none (no result: L major viab, MT stabilizer)
CC(=O)c1ccc(NC(=O)Nc2ncn(Cc3cccc(C)c3)n2)cc1	none
COc1ccc(NC(=O)COC(=O)c2ccc(S(=O)(=O)N(C)c3ccccc3OC)cc2)c(OC)c1	L major viab 98.5, MT stabilizer 18.1 | Lmaj promast 1uM inactive
CCC[n+]1c(C)sc2c3c(ccc21)CCCC3	L major viab 99.9 | Lmaj promast 1uM inactive
COc1cc(/C=N\n2cnnc2)ccc1OCC(=O)Nc1ccc(C)cc1	none
Cc1ccccc1/C=C\c1nc2ccccc2c(=O)[nH]1	none
Cc1ccc2[nH]c(=O)c(CNC(C)(C)C)cc2c1	none
C/C(=C\c1ccccc1)CN1CCN(c2ccccc2F)CC1	none
COc1cccc(/C=N/n2c(SC)nnc2-c2ccccc2)c1OC	L major viab 84 | Lmaj promast 1uM inactive
N=c1sccn1CC(=O)NC(=O)NC1CCCC1	none
Cc1cccc(C)c1-n1nnnc1S(=O)(=O)Cc1ccccc1Cl	L major viab 77 | Lmaj promast 1uM inactive
O=C(CSC1=NCCS1)NC(c1ccccc1)c1ccccc1	none
COCCn1c(C)cc(/C=C2/SC(=O)N(C(C)C(=O)OC)C2=O)c1C (stereo unspecified)	none (no result: L major viab, MT stabilizer)
Cn1c(-c2ccc(-c3ccccc3)cc2)c[nH]c1=S	L major viab 57.2 | Lmaj promast 1uM inactive
Cc1cc(-n2c(C)cc(C(=S)N3CCOCC3)c2C)ccc1Br	L major viab 56.9 (no result: bCat nuc transl) | Lmaj promast 1uM inactive
CNS(=O)(=O)c1cc(OCC(N)=O)c(C)cc1Cl	none

Source: PubChem BioAssay (several laboratories)
